Experimental findings from ChEMBL document CHEMBL1138485, “Discovery of inducible nitric oxide synthase (iNOS) inhibitor development candidate KD7332, part 1: Identification of a novel, potent, and selective series of quinolinone iNOS dimerization inhibitors that are orally active in rodent pain models” (J Med Chem, 2009) are described below.

As usually defined, the EC50 is the concentration that produces a half-maximal response. What is called inhibition is the relative decrease from the control value, in per cent.

Series [1] deals with T1, Nitric oxide synthase, inducible (Homo sapiens, UniProt P35228). Put plainly: Inhibition of human iNOS expressed in HEK293 cells assessed as NO production by transient transfection assay. Type of series: cell-based. A digest of the protocol:
(§1)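 HEK293 cells grown to ~70% confluence in DMEM/10% FBS with pen/strep. Cells transiently transfected with 10 µg human or murine iNOS plasmid (Fugene 6), 4 h at 37 °C, 10% CO2. Trypsinized, plated at 5 × 10⁵ cells/mL and dosed at once; 1400W 100 µM final as positive control. After 18 h, NO read as DAN fluorescence (10 µg/mL, 20 min RT, then NaOH). EC50 from 3 runs, 10-point curves, n = 8/point.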

Series [2] addresses T1, Nitric oxide synthase, inducible. Put plainly: Inhibition of human iNOS expressed in HEK293 cells assessed as NO production at 100 uM by transient transfection assay. It counts as cell-based.
The target of a further series is T2, Nitric oxide synthase 3 (Homo sapiens, UniProt P29474).
T2 sequence (P29474 whole entry): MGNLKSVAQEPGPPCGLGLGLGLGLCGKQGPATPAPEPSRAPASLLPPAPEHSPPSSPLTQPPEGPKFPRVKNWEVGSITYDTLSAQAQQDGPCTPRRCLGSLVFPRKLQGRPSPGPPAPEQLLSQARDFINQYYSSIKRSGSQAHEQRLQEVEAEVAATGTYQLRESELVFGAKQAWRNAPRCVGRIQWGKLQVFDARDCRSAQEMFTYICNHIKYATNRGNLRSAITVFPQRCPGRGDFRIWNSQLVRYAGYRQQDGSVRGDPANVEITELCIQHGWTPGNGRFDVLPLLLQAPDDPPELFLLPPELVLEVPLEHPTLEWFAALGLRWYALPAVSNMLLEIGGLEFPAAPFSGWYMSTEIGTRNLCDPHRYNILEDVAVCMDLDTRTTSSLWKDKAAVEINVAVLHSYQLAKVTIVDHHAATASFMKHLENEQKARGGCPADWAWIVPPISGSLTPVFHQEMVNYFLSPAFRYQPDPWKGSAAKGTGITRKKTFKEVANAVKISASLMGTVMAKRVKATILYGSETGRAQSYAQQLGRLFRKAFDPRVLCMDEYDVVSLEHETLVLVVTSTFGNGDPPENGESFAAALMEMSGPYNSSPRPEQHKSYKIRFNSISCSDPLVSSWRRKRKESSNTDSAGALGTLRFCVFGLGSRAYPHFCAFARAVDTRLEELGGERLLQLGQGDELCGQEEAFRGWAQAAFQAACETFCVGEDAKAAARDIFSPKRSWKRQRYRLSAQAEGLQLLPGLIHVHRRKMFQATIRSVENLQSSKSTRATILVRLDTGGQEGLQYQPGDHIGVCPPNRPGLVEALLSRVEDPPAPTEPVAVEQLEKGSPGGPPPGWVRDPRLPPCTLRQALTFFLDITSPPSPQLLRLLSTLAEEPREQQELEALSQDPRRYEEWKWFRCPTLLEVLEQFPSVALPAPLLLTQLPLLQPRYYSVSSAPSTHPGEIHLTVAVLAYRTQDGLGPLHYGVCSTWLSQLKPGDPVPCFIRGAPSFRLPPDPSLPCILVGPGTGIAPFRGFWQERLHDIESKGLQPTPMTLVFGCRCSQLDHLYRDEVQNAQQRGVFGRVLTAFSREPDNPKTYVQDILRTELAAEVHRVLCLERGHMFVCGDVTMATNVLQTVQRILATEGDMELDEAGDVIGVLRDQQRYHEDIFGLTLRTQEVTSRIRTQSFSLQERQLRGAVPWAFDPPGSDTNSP
Description: Inhibition of human eNOS expressed in HEK293 cells assessed as NO production by transient transfection assay. It counts as cell-based. A digest of the protocol: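 HEK293 cells grown to ~70% confluence in DMEM/10% FBS with pen/strep, transfected with 15 µg human eNOS plasmid plus Fugene 6 (3:1 µL:µg), 4 h at 37 °C, 10% CO2. Cells replated at 5 × 10⁵/mL, compound added at once, 24 h incubation, then A23187 (83 nM final). After 18 h, NO read by DAN fluorescence.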

A further series concerns the target Nitric oxide synthase 1 (Homo sapiens, UniProt P29475). Put plainly: Inhibition of human nNOS expressed in HEK293 cells assessed as NO production by transient transfection assay. Type of series: cell-based.
Series [3] deals with T3, Nitric oxide synthase, inducible (Mus musculus, UniProt P29477).
T3 sequence (P29477 whole entry): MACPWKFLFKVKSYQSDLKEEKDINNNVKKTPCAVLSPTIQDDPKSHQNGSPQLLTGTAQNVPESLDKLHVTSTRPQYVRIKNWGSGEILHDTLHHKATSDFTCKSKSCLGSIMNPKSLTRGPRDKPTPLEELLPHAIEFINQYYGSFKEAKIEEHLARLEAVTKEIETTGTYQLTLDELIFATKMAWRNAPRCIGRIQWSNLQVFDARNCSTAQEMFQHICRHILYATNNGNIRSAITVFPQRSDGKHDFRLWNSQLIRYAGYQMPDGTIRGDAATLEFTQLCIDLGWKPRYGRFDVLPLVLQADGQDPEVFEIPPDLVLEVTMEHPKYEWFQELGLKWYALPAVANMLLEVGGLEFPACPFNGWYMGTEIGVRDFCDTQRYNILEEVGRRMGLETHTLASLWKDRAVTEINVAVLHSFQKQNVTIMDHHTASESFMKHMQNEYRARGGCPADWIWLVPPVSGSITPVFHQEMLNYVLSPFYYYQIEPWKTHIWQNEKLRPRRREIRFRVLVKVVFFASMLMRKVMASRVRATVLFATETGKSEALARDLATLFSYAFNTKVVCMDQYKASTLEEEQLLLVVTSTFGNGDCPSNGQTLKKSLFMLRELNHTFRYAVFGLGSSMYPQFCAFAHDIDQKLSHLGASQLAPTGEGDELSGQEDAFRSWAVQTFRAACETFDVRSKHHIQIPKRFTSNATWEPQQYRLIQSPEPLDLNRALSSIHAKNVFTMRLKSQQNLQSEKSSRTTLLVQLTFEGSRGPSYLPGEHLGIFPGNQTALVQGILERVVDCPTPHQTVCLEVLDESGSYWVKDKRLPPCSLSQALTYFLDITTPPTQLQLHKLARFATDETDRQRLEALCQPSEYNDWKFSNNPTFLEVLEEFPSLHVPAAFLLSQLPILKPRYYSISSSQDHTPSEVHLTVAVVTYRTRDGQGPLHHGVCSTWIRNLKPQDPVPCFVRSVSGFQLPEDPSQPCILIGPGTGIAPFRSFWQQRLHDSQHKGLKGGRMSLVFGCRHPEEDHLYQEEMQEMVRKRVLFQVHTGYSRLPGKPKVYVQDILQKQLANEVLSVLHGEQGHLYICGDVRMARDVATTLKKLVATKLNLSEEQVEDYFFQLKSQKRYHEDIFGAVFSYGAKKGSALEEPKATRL
Description: Inhibition of mouse iNOS expressed in HEK293 cells assessed as NO production in by transient transfection assay. It counts as cell-based. A digest of the protocol:
as §1

Another series deals with Mus musculus. Description: Reduction of plasma nitrate level in LPS-challenged BALB/c mouse at 30 mg/kg, po. Type of series: functional. The arrangement: scale not given: the % may be the effect or the level left. Summed up: (§2)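 Male Balb/c mice were dosed by oral gavage (90% PEG/5% Tween 80/5% PVP + 90% CMC (0.5% w/v)) at t = 0 h, 30 mg/kg for single-dose lines. LPS 10 mg/kg ip in 0.9% NaCl followed immediately. At 6 h, EDTA plasma was taken for nitrate and drug levels. Nitrate reduction is relative to vehicle; ED50 came from full oral dose-response.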

Series [4] in a line: Drug level in LPS-challenged BALB/c mouse plasma at 30 mg/kg, po after 6 hrs. The arrangement: dose 30 mg/kg, route oral. Type of series: ADME, organism-based. Summed up: as §2

T1 sequence (P35228 whole entry): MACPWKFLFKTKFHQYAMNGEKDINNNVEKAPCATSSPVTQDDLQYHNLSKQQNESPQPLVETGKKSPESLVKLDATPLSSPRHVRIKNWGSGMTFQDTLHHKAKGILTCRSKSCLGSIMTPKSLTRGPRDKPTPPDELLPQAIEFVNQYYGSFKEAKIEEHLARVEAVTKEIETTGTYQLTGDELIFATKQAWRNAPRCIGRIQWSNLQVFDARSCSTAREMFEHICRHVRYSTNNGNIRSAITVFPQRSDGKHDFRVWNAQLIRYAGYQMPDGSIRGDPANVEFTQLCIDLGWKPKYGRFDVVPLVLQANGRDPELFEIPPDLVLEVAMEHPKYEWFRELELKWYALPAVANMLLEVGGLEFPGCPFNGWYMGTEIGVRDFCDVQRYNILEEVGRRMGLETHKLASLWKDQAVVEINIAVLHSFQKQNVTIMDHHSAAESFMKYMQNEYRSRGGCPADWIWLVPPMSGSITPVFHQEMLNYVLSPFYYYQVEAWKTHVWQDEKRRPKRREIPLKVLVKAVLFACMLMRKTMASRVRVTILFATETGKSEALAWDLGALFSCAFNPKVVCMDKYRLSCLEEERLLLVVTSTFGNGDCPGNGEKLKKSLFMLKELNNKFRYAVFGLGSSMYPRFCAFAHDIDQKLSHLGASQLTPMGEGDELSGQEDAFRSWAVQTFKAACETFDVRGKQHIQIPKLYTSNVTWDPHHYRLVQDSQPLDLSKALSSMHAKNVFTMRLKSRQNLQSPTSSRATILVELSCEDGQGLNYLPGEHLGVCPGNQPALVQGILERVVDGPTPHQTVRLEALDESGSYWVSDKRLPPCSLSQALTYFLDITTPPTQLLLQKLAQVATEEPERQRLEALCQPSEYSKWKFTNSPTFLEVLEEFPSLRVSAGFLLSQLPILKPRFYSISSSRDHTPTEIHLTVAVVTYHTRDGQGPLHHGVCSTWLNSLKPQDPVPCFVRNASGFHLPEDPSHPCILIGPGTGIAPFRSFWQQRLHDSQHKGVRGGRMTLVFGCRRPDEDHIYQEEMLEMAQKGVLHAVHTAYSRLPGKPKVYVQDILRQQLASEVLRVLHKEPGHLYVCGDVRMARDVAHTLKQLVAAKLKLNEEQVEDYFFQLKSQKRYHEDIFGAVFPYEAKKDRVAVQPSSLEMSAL
Chain of Nitric oxide synthase 1 (P29475 whole entry): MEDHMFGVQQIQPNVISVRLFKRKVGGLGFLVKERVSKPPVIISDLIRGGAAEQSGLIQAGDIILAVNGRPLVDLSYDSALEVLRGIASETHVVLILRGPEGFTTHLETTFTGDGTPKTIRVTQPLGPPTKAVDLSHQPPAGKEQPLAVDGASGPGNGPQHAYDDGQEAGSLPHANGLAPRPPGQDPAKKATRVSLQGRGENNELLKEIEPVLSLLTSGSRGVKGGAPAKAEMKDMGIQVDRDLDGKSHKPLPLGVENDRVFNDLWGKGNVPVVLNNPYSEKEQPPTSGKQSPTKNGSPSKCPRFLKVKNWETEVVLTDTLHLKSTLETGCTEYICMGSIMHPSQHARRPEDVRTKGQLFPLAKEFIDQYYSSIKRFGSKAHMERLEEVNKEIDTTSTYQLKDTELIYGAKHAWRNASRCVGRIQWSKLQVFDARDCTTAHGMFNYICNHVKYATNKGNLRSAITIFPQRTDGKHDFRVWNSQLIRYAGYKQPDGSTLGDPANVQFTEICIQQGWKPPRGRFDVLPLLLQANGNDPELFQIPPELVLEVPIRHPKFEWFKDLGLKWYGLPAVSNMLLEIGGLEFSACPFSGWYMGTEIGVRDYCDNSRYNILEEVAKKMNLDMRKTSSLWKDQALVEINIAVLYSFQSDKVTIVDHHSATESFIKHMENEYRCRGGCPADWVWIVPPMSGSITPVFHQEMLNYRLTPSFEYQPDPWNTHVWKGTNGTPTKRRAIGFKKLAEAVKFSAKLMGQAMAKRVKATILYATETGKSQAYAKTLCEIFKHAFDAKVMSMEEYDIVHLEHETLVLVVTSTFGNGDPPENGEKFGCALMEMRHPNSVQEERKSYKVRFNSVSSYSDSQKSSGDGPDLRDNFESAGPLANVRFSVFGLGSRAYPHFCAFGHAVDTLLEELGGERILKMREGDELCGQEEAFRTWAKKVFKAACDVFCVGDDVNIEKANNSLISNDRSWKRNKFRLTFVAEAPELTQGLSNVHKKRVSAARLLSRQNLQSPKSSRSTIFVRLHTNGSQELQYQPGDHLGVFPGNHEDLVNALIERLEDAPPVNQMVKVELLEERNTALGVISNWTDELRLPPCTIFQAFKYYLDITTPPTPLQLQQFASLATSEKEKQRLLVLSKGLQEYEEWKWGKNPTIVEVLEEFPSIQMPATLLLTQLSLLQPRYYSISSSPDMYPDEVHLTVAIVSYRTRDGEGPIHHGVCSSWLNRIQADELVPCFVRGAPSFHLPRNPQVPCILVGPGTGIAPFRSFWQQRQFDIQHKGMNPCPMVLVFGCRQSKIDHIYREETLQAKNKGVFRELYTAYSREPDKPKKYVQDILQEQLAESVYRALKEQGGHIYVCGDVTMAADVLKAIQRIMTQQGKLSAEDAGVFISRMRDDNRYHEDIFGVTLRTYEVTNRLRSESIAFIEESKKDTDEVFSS

`Cc1ncsc1C(=O)N(Cc1ccnc2c(F)cccc12)c1cccc(Cl)c1`: the half-maximal effective concentration (EC50) in series [1] is over 100000 nM. In addition, in series [2], the inhibition was under 50%.

As to `COc1cc(CN(C(=O)c2scnc2C)c2cccc(Cl)c2)c2cccc(F)c2n1`, in series [1], the EC50 is over 100000 nM. Moreover, the inhibition in series [2] was under 50%.

For `Cc1ncsc1C(=O)N(Cc1cc[nH]c(=O)c1)c1cccc(Cl)c1`, the EC50 in series [1] was over 100000 nM. In series [2], the inhibition is under 50%.

Turning to `Cc1noc(C)c1C(=O)N(Cc1cc(=O)[nH]c2c(F)c(F)ccc12)c1cccc(Cl)c1`, the 50% effective concentration (EC50) stood at 3 nM in series [1], 1200 nM on Nitric oxide synthase 3, 97 nM at Nitric oxide synthase 1 and 22 nM in series [3]. Further, the Activity in the series with Mus musculus came out at 67%.

For the compound `Cc1ncsc1C(=O)N(Cc1c[n+]([O-])cc2c(F)cccc12)c1cccc(Cl)c1`, the 50% effective concentration (EC50) in series [1] was determined as 87 nM; in series [3], 660 nM. The compound further registered an Activity with Mus musculus of 20%. This compound registered a concentration at 6 h in series [4] of 39 ng/mL.

Take `Cc1ncsc1C(=O)N(Cc1c(F)c(=O)[nH]c2c(F)cccc12)c1cccc(Cl)c1`: the concentration giving a half-maximal response (EC50) in series [1] was 26 nM; at Nitric oxide synthase 3, 35000 nM; on Nitric oxide synthase 1, over 10000 nM; in series [3], 130 nM. This compound yielded an Activity with Mus musculus of 29%.

As to `Cc1ncsc1C(=O)N(Cc1cc(=O)n(C)c2c(F)cccc12)c1cccc(Cl)c1`, the EC50 in series [1] is over 100000 nM. For the same compound, the inhibition in series [2] was under 50%.
